Measured values: ChEMBL document CHEMBL1127570, “Synthesis and anticonvulsant properties of new benzylpyridazine derivatives” (J Med Chem, 1994)

Experiments:
Mus musculus [1] = experiment: Locomotor activity in maximal electroshock seizure+ indicates increase at 100 mg/kg; format: functional
Mus musculus [2] = species on record: Mus musculus; experiment: Anticonvulsant activity in mice using the maximal electroshock seizure test.; format: functional
Procedure, shortened: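 Oral dosing of mice 30 min before maximal electroshock via corneal electrodes. Protection is abolition of the hind limb tonic extensor component.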

Mus musculus [3] = experiment: Locomotor activity in maximal electroshock seizure. - indicates decrease at 100 mg/kg; format: functional
Mus musculus [4] = experiment: Anticonvulsant activity was measured using the maximal electroshock seizure test in mice. protection percentage at 100 mg/kg; format: functional; conditions: for % protection at 100 mg/kg: Mus musculus
Mus musculus [5] = experiment: Tested for NMDLA induced seizures and protection against full generalized tonic seizures was recorded; Percentage of protection at 150 mg/kg per os.; format: functional; conditions: for ED50: Mus musculus, po
Procedure, shortened: (§1)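 Compounds given 30 min before N-methyl-D,L-aspartate 345 mg/kg sc in mice. Protection against full generalized tonic seizures recorded. Chi-square with Yates correction.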

Mus musculus [6] = experiment: Tested for the abolition of the hand leg tonic extensor component of the seizure induced by a 0.96 mg/kg sc injection of strychnine; Percentage of protection at 100 mg/kg per os.; format: functional
Procedure, shortened: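 Oral dose of 100 mg/kg in mice, 10 per dose, given 30 min before strychnine 0.96 mg/kg sc. Protection means abolition of the hind leg tonic extensor component, given as percentage of animals protected. Chi-square with Yates correction.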

Mus musculus [7] = experiment: Yohimbine induced seizures by administrating sc and the compound which do not exhibit at least one clonic seizure within 60 min was recorded; Percentage of protection at 150 mg/kg per os.; format: functional; conditions: route subcutaneous; for ED50: Mus musculus, sc, 1 h
Procedure, shortened: (§2)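 Compound given 30 min before yohimbine 45 mg/kg sc in mice. Animals without at least one clonic seizure within 60 min count as protected. Chi-square with Yates correction.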

[8] = Central nervous system toxicity was performed by determining the median toxic dose in the rotarod test; format: organism-based; conditions: mouse, in vivo
Procedure, shortened: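 Rotarod neurotoxicity in mice, oral dosing 30 min before assay. Failure to stay 3 min on a 3-cm wooden rod turning at 8 rpm counts as toxic.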

[9] = Protective index is the ratio between TD50 and ED50 values; format: functional
Procedure, shortened: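 Protective index is rotarod TD50 divided by ED50. Both come from oral dosing in mice 30 min before test and are calculated by Litchfield–Wilcoxon.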

Mus musculus [10] = experiment: Ability to prevent the tonic extensor component induced by 106.25 mg/kg sc of pentylenetetrazole; Percentage of protection at 100 mg/kg per os.; format: functional
Procedure, shortened: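 Mice dosed orally 30 min before pentylenetetrazole 106.25 mg/kg sc. Protection is block of the tonic extensor component. Groups of 10 mice per dose; chi-square with Yates correction; ED50 by Litchfield–Wilcoxon.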

Mus musculus [11] = species on record: Mus musculus; experiment: (§3) Anticonvulsant activity against bicuculline induced seizures in mice; format: functional
Procedure, shortened: (§4)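 Mice given compound 30 min before bicuculline 0.81 mg/kg iv (procedure after Heyer). Protection against clonic seizures recorded. Groups of 10 mice per dose; chi-square with Yates correction.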

Mus musculus [12] = experiment: Tested for the abolition of the hand leg tonic extensor component of the seizure induced by a 0.96 mg/kg sc injection of strychnine; format: functional; conditions: route subcutaneous
Procedure, shortened: (§5)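 Mice tested 30 min after compound for abolition of the tonic extensor component from strychnine 0.96 mg/kg sc. Chi-square with Yates correction; ED50 by Litchfield–Wilcoxon.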

Mus musculus [13] = experiment: Tested for NMDLA induced seizures and protection against full generalized tonic seizures was recorded; Percentage of protection at 30 mg/kg per os.; conditions: po
Mus musculus [14] = experiment: Ability to prevent the tonic extensor component induced by 106.25 mg/kg sc of pentylenetetrazole; format: functional; conditions: route subcutaneous
Mus musculus [15] = experiment: Yohimbine induced seizures by administrating sc and the compound which do not exhibit at least one clonic seizure within 60 min was recorded; format: functional; conditions: 1 h
Procedure, shortened: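 Mice, 10 per dose, dosed 30 min before yohimbine 45 mg/kg sc. Animals with no clonic seizure within 60 min were counted as protected. ED50 by Litchfield–Wilcoxon; chi-square with Yates correction.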

Mus musculus [16] = species on record: Mus musculus; experiment: as §3; format: functional; remark: listed apart in the source
Procedure, shortened: (§6)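 Mice, 10 per dose. Test drug given 30 min before bicuculline 0.81 mg/kg iv; protection against clonic seizures recorded. Line 2: single oral dose of 100 mg/kg, given as percentage of animals protected. ED50 by Litchfield–Wilcoxon; chi-square with Yates correction.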

Mus musculus [17] = experiment: Tested for the abolition of the hand leg tonic extensor component of the seizure induced by a 0.96 mg/kg sc injection of strychnine;Percentage of protection at 100 mg/kg per os.; format: functional; procedure, shortened: as §5
Mus musculus [18] = experiment: (§7) Anticonvulsant activity against bicuculline induced seizures in mice; Percentage of protection at 100 mg/kg per os.; format: functional; procedure, shortened: as §4
Mus musculus [19] = experiment: yohimbine induced seizures by administrating sc and the compound which do not exhibit at least one clonic seizure within 60 min was recorded; Percentage of protection at 100 mg/kg per os.; format: functional; conditions: 1 h, route subcutaneous; procedure, shortened: as §2
Mus musculus [20] = experiment: as §7; format: functional; procedure, shortened: as §6; remark: listed apart in the source
Mus musculus [21] = experiment: Tested for NMDLA induced seizures and protection against full generalized tonic seizures was recorded; Percentage of protection at 100 mg/kg per os.; format: functional; conditions: po; procedure, shortened: as §1
Mus musculus [22] = species on record: Mus musculus; experiment: Tested for NMDLA induced seizures and protection against full generalized tonic seizures was recorded; format: functional
Procedure, shortened: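 NMDLA (N-methyl-D,L-aspartate) 345 mg/kg sc injected 30 min after test drug in mice, 10 per dose; protection against full generalized tonic seizures recorded. ED50 by Litchfield–Wilcoxon; chi-square with Yates correction.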

| Compound | Locomotor activity (Mus musculus [1]) [%] | ED50 (Mus musculus [2]) [mg/kg] | Locomotor activity (Mus musculus [3]) [%] | TD50 [8] [mg/kg] | PI [9] | also measured |
| --- | --- | --- | --- | --- | --- | --- |
| Cc1nn2c(-c3ccccc3)nnc2cc1Cc1ccccc1 | 2 | 108 | – | – | – | – |
| Cc1nn2cc(-c3ccccc3)nc2cc1Cc1ccccc1 | 12 | 105 | – | – | – | – |
| Cc1nn2c(C)nnc2cc1Cc1ccccc1Cl | – | 30.5 | -1 | – | – | – |
| Cc1nnc(NNC(=O)Nc2ccccc2)cc1Cc1ccccc1Cl | – | – | -3 | – | – | % protection at 100 mg/kg (Mus musculus [4]): 33% |
| Cc1nnc(NNC(=O)c2ccccc2)cc1Cc1ccccc1 | – | – | -62 | – | – | % protection at 100 mg/kg (Mus musculus [4]): 17% |
| CCCC(CCC)C(=O)[O-].[Na+] [VALPROATE SODIUM] | – | 112 | -5 | 208 | 1.9 | percent protection (Mus musculus [5]): 0%; percent protection (Mus musculus [6]): 0%; ED50 (Mus musculus [7]): 10 mg/kg; pct protection (Mus musculus [10]): 20% |
| Cc1nn2cnnc2cc1Cc1ccccc1 | 8 | 9.5 | – | 170 | 17.9 | ED50 (Mus musculus [5]): 25 mg/kg; ED50 (Mus musculus [11]): 63 mg/kg; ED50 (Mus musculus [12]): 85 mg/kg; percent protection (Mus musculus [7]): 0%; pct protection (Mus musculus [10]): 20% |
| Cc1nn2c(N)nnc2cc1Cc1ccc(F)cc1 | – | 43 | -15 | – | – | – |
| Cc1nn2c(C)nnc2cc1Cc1ccccc1 | 47 | 26 | – | – | – | – |
| CN1C(=O)CN=C(c2ccccc2)c2cc(Cl)ccc21 [DIAZEPAM] | – | 4 | – | 2.8 | 0.7 | ED50 (Mus musculus [13]): 30 mg/kg; ED50 (Mus musculus [14]): 0.5 mg/kg; ED50 (Mus musculus [12]): 1.1 mg/kg; ED50 (Mus musculus [15]): 2.3 mg/kg; ED50 (Mus musculus [16]): 0.39 mg/kg |
| O=C1NC(=O)C(c2ccccc2)(c2ccccc2)N1 [PHENYTOIN] | – | 4 | -16 | 30.5 | 7.6 | percent protection (Mus musculus [5]): 0%; percent protection (Mus musculus [17]): 0%; ED50 (Mus musculus [7]): 10 mg/kg; percent protection (Mus musculus [18]): 0%; percent protection (Mus musculus [10]): 0% |
| NC(=O)N1c2ccccc2C=Cc2ccccc21 [CARBAMAZEPINE] | 7 | 5.5 | – | 40 | 7.3 | ED50 (Mus musculus [5]): 20 mg/kg; ED50 (Mus musculus [14]): 17.5 mg/kg; ED50 (Mus musculus [19]): 10 mg/kg; percent protection (Mus musculus [20]): 0%; ED50 (Mus musculus [12]): 8.5 mg/kg |
| Cc1nnc(NC(N)=O)cc1Cc1ccccc1 | – | 10.2 | -5 | 140 | 13.7 | ED50 (Mus musculus [5]): 12.5 mg/kg; ED50 (Mus musculus [11]): 111 mg/kg; ED50 (Mus musculus [12]): 28 mg/kg; ED50 (Mus musculus [7]): 10 mg/kg; pct protection (Mus musculus [10]): 20% |
| Cc1nnc(NNC(=O)N(c2ccccc2)c2ccccc2)cc1Cc1ccccc1 | 9 | – | – | – | – | % protection at 100 mg/kg (Mus musculus [4]): 15% |
| Cc1nn2c(N)nnc2cc1Cc1c(Cl)cccc1Cl | 16 | 9.2 | – | 410 | 44.5 | ED50 (Mus musculus [5]): 14 mg/kg; ED50 (Mus musculus [14]): 76 mg/kg; ED50 (Mus musculus [11]): 93 mg/kg; ED50 (Mus musculus [12]): 34.5 mg/kg; ED50 (Mus musculus [15]): 76 mg/kg |
| Cc1nnc(NNC(=O)Nc2ccccc2)cc1Cc1ccccc1 | – | – | – | – | – | percent protection (Mus musculus [4]): 0% |
| Cc1nn2c(NC(=O)c3ccccc3)nnc2cc1Cc1ccccc1 | 7 | 35 | – | – | – | – |
| Cc1nn2c(N)nnc2cc1Cc1ccccc1Cl | – | 17.4 | -7 | – | – | – |
| Cc1nn2cnnc2cc1Cc1c(Cl)cccc1Cl | 13 | 6.2 | – | 88 | 14.2 | pct protection (Mus musculus [21]): 12.5%; ED50 (Mus musculus [14]): 70 mg/kg; ED50 (Mus musculus [11]): 125 mg/kg; ED50 (Mus musculus [12]): 39.5 mg/kg; ED50 (Mus musculus [15]): 150 mg/kg |
| Cc1nnc(NNC(=O)C(C)C)cc1Cc1ccccc1Cl | – | – | -57 | – | – | % protection at 100 mg/kg (Mus musculus [4]): 17% |
| Cc1nn2cnnc2cc1Cc1ccccc1Cl | 5 | 6 | – | – | – | – |
| Cc1nn2c(N)nnc2cc1Cc1ccccc1 | 11 | 22 | – | > 800 | 36.4 | ED50 (Mus musculus [5]): 14 mg/kg; ED50 (Mus musculus [11]): 94 mg/kg; ED50 (Mus musculus [12]): 35 mg/kg; ED50 (Mus musculus [7]): 20 mg/kg; pct protection (Mus musculus [10]): 20% |
| Cc1ccc(Cc2cc3nnc(N)n3nc2C)cc1 | – | 22.5 | -8 | – | – | – |
| CCC1(c2ccccc2)C(=O)NC(=O)NC1=O [PHENOBARBITAL] | 33 | 4.6 | – | 33 | 7.2 | ED50 (Mus musculus [22]): 30 mg/kg; ED50 (Mus musculus [14]): 15 mg/kg; percent protection (Mus musculus [6]): 0%; ED50 (Mus musculus [15]): 17 mg/kg; ED50 (Mus musculus [16]): 20 mg/kg |
| Cc1nnc(NNC(=O)C(C)C)cc1Cc1ccccc1 | – | – | -67 | – | – | percent protection (Mus musculus [4]): 0% |
